A short description of experiment [1]: Relative potency is the bivalent potency ratio divided by monovalent potency ratio. In short, it runs like this:
(§1)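 Electrically stimulated guinea pig ileum longitudinal muscle, with agonist inhibition measured. Ligands were incubated 30 min before testing. Potency ratio = morphine IC50 / compound IC50 on the same tissue. The relative value divides the bivalent potency ratio by the monovalent potency ratio. Each value is the mean of at least three replicate experiments.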

For the next experiment, the target named is Mu-type opioid receptor (Cavia porcellus, UniProt P97266). Put plainly: Displacement of [3H]naloxone from Opioid receptor mu 1 in guinea pig brain membrane. The format is cell membranes. (Loss of bound radioactivity is the signal in a displacement assay; it reports binding, not function.)
Experiment [2] concerns the target Mu-type opioid receptor (Cavia porcellus) (UniProt P97266). Put plainly: Affinity comparison to [3H]naloxone for Opioid receptor mu 1 in guinea pig brain membrane. In kind it is cell membranes.
For experiment [3], the target named is Opioid receptors; mu & kappa (Homo sapiens, UniProt P41145+P35372). Description: Activity against opioid receptor in guinea pig ileum longitudinal muscle. In kind it is functional, tissue-based, Cavia porcellus. The settings on record: target entry is the homologue from another species. In short, it runs like this:
as §1

A short description of experiment [4]: Potency ratio is the ratio of morphine IC50 to that of compound on same tissue. In a few lines: as §1
Experiment [5] in a line: Relative potency is the IC5O in presence of bivalent ligand divided by IC50 in presence of monovalent ligand relative to morphine. In short, it runs like this:
(§2)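 Antagonism in electrically stimulated guinea pig ileum. Antagonist at 10 nM was incubated 30 min, then morphine (μ) or ethylketazocine (κ) concentration–response was run. IC50 ratio = agonist IC50 with antagonist / control IC50 in the same preparation without antagonist. Relative potency = bivalent IC50 ratio / monovalent IC50 ratio. Selectivity = EK IC50 ratio / morphine IC50 ratio.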

Experiment [6] can be described thus: (§3) Relative potency is the IC5O in presence of bivalent ligand divided by IC50 in presence of monovalent ligand relative to EK. In short, it runs like this:
as §2

The nature of experiment [7]: (§4) Selectivity ratio is expressed as EK IC50 ratio divided by morphine IC50 ratio. In short, it runs like this:
as §2

Experiment [8] addresses T1, Opioid receptors; mu/kappa/delta (Homo sapiens) (UniProt P41145+P41143+P35372). Put plainly: IC50 of the morphine in the presence of the antagonist (10 nM) divided by the control IC50 (same preparation without antagonist) in guinea pig ileum. In kind it is functional, tissue-based. Conditions: Cavia porcellus, target entry is the homologue from another species. In short, it runs like this: as §2

Experiment [9] addresses T1, Opioid receptors; mu/kappa/delta (Homo sapiens). The description is as §4. The format is protein assay. The settings on record: Cavia porcellus. In a few lines:
as §2

For experiment [10] the target is unchanged. Put plainly: Relative potency is the IC50 in presence of bivalent ligand divided by IC50 in presence of monovalent ligand relative to morphine. Conditions: Cavia porcellus. In a few lines: as §2
Experiment [11] has the same target. Described as §3. In kind it is protein assay. Conditions: Cavia porcellus. In a few lines: as §2
For experiment [12] the target is unchanged. Put plainly: IC50 of ethylketazocine (EK) in the presence of the antagonist (10 nM) divided by the control IC50 (same preparation without antagonist) in guinea pig ileum. In kind it is functional, tissue-based. Conditions: Cavia porcellus, target entry is the homologue from another species. In a few lines:
as §2

SMILES strings stand for the structures. Starred links: 1 amine or outer side, 2 acyl side, 3 side chain; linkers in the order of their positions; H or OH if unused. Positions of bridges follow the written chain, without caps; N, C: chain ends. Residues, ends and D or L forms follow the SMILES beside them. Chains are numbered I, II in the order given. *: point of attachment. Naltrexamine(6β) = Oc1ccc2c3c1O[C@H]1[C@H](N*)CC[C@@]4(O)[C@@H](C2)N(CC2CC2)CC[C@]314; Suc = O=C(CCC(=O)[*:2])[*:1]

T1 sequence (P35372 whole entry, looked up): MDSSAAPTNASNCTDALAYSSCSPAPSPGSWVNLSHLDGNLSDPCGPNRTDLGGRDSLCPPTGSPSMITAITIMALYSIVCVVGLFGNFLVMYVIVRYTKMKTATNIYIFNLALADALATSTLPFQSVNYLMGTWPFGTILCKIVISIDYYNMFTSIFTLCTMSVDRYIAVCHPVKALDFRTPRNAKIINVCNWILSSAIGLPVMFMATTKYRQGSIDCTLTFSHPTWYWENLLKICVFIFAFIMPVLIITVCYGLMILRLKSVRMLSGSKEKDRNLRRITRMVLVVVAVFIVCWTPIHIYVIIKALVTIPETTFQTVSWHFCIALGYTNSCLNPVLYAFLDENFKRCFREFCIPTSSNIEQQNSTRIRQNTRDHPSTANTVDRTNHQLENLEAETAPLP
T1 sequence (P41143 whole entry, looked up): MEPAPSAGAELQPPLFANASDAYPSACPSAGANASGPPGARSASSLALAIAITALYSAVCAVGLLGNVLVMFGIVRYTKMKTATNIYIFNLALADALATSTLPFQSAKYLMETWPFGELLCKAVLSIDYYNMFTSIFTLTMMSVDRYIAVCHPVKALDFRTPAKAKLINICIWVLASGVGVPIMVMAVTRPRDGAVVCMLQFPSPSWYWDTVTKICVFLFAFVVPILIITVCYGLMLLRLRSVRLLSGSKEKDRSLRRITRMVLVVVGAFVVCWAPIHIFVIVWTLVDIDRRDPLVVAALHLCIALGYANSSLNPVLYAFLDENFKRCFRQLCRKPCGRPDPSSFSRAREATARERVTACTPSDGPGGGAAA
T1 sequence (P41145 whole entry, looked up): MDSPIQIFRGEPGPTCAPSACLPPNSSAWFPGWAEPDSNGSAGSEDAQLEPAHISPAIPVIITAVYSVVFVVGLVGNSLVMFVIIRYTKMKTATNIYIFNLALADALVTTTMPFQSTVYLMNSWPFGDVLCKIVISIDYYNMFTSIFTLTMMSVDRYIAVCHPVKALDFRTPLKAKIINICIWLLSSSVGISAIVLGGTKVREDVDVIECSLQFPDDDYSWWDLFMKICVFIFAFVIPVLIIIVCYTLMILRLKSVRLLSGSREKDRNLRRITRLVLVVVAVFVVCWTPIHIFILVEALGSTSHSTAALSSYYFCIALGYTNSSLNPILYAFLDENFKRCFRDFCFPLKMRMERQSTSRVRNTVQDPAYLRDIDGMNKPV
Mu-type opioid receptor, sequence (P97266 whole entry): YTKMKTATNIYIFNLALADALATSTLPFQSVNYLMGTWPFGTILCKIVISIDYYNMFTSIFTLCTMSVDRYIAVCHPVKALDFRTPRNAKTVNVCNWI
Mu-type opioid receptor (Cavia porcellus), sequence (P97266 whole entry): as above

For orientation: Ki means a dissociation constant, usually derived from enzyme kinetics or from competition with a known ligand. Broadly, the IC50 is the concentration needed to halve the response being measured. A low value points to higher potency. With `CN1CC[C@]23c4c5ccc(O)c4O[C@@H]2[C@H](NC(=O)CCC(=O)N[C@@H]2CC[C@]4(O)[C@H]6Cc7ccc(O)c8c7[C@@]4(CCN6C)[C@@H]2O8)CC[C@]3(O)[C@H]1C5`, the Ratio in experiment [1] was 1.9. Also, on Mu-type opioid receptor, the affinity, expressed as Ki, was 23 nM. For the same compound, the Relative affinity in experiment [2] was 2.7. In experiment [3], the IC50 stood at 15.7 nM. In experiment [4], the Potency ratio was determined as 4.3.
The corresponding values for `CN1CC[C@]23c4c5ccc(O)c4O[C@@H]2[C@H](NC(=O)CNC(=O)CNC(=O)CNC(=O)CCC(=O)NCC(=O)NCC(=O)NCC(=O)N[C@@H]2CC[C@]4(O)[C@H]6Cc7ccc(O)c8c7[C@@]4(CCN6C)[C@@H]2O8)CC[C@]3(O)[C@H]1C5` are 1.7, 22 nM, 2.9, 12.6 nM and 3.9.
For the compound `O=C(CCC(=O)NCC(=O)NCC(=O)N[C@@H]1CC[C@@]2(O)[C@H]3Cc4ccc(O)c5c4[C@@]2(CCN3CC2CC2)[C@H]1O5)NCC(=O)NCC(=O)N[C@@H]1CC[C@@]2(O)[C@H]3Cc4ccc(O)c5c4[C@@]2(CCN3CC2CC2)[C@H]1O5`, affinity on Mu-type opioid receptor was put at a Ki of 1.5 nM. Also, the Ratio is 33.5 in experiment [5] and 10.7 in experiment [6]. For the same compound, the Relative affinity in experiment [2] stood at 0.9. The Selectivity ratio in experiment [7] was 0.2.
The corresponding values for `O=C(CCC(=O)NCC(=O)NCC(=O)NCC(=O)N[C@@H]1CC[C@@]2(O)[C@H]3Cc4ccc(O)c5c4[C@@]2(CCN3CC2CC2)[C@H]1O5)NCC(=O)NCC(=O)NCC(=O)N[C@@H]1CC[C@@]2(O)[C@H]3Cc4ccc(O)c5c4[C@@]2(CCN3CC2CC2)[C@H]1O5` are 1.6 nM, 11.4, 6.8, 0.9 and 0.1.
As to `O=C(CCC(=O)NCC(=O)NCC(=O)NCC(=O)NCC(=O)N[C@@H]1CC[C@@]2(O)[C@H]3Cc4ccc(O)c5c4[C@@]2(CCN3CC2CC2)[C@H]1O5)NCC(=O)NCC(=O)NCC(=O)NCC(=O)N[C@@H]1CC[C@@]2(O)[C@H]3Cc4ccc(O)c5c4[C@@]2(CCN3CC2CC2)[C@H]1O5` (I: GGGG-{Naltrexamine(6β)} / II: GGGG-{Naltrexamine(6β)}; linker I:N-II:N via Suc), the values for the IC50 ratio in experiment [8] and in experiment [12] were 40.7 and 7.2, respectively. Moreover, the Selectivity ratio in experiment [9] is 0.2. In addition, the Ratio in [10] is 7.5; in [11], 6.
Consider `CN1CC[C@]23c4c5ccc(O)c4O[C@H]2[C@@H](NC(=O)CNC(=O)CNC(=O)CNC(=O)CCC(=O)NCC(=O)NCC(=O)NCC(=O)N[C@H]2CC[C@@]4(O)[C@H]6Cc7ccc(O)c8c7[C@@]4(CCN6C)[C@H]2O8)CC[C@@]3(O)[C@H]1C5`, for which, in experiment [1], the Ratio worked out at 2.9. This compound also had an inhibitory constant (Ki) on Mu-type opioid receptor of 34 nM. This compound also displayed a Relative affinity in experiment [2] of 5.3. The IC50 in [3] was 25.1 nM. Also, the Potency ratio in experiment [4] was 5.5.
The corresponding values for `CN1CC[C@]23c4c5ccc(O)c4O[C@@H]2[C@H](NC(=O)CNC(=O)CNC(=O)CCC(=O)NCC(=O)NCC(=O)N[C@@H]2CC[C@]4(O)[C@H]6Cc7ccc(O)c8c7[C@@]4(CCN6C)[C@@H]2O8)CC[C@]3(O)[C@H]1C5` are 3.5, 10 nM, 6.3, 6.3 nM and 8.
As for `CN1CC[C@]23c4c5ccc(O)c4O[C@@H]2[C@H](NC(=O)CNC(=O)CCC(=O)NCC(=O)N[C@@H]2CC[C@]4(O)[C@H]6Cc7ccc(O)c8c7[C@@]4(CCN6C)[C@@H]2O8)CC[C@]3(O)[C@H]1C5`, the Ratio in experiment [1] was 2.5. The compound also came in with an inhibition constant (Ki) on Mu-type opioid receptor of 18 nM. For the same compound, the Relative affinity in [2] stood at 3.5. The compound further displayed an IC50 in experiment [3] of 19.2 nM. Also, the Potency ratio in [4] is 5.8.
The like results for `CC(=O)N[C@@H]1CC[C@@]2(O)[C@H]3Cc4ccc(O)c5c4[C@@]2(CCN3C)[C@H]1O5` were, in that order, 1, 63 nM, 1, 45.9 nM and 2.3.
As for `O=C(CCC(=O)N[C@@H]1CC[C@@]2(O)[C@H]3Cc4ccc(O)c5c4[C@@]2(CCN3CC2CC2)[C@H]1O5)N[C@@H]1CC[C@@]2(O)[C@H]3Cc4ccc(O)c5c4[C@@]2(CCN3CC2CC2)[C@H]1O5`, affinity on Mu-type opioid receptor was put at a Ki of 1.7 nM. Also, the Ratio in [5] came out at 5.1; in experiment [6] it was 25.3. Further, in [2], the Relative affinity stood at 0.8. In [7], the Selectivity ratio is 1.1.
Turning to `CN1CC[C@]23c4c5ccc(O)c4O[C@H]2[C@@H](NC(=O)CCC(=O)N[C@H]2CC[C@@]4(O)[C@H]6Cc7ccc(O)c8c7[C@@]4(CCN6C)[C@H]2O8)CC[C@@]3(O)[C@H]1C5`, the Ratio in [1] stood at 2.4. This compound displayed a Ki at Mu-type opioid receptor of 50 nM. In experiment [2], this compound came in with a Relative affinity of 3.6. In [3], this compound returned a half-maximal inhibitory concentration (IC50) of 30.2 nM. Also, the Potency ratio in experiment [4] worked out at 4.6.
The corresponding values for `CN1CC[C@]23c4c5ccc(O)c4O[C@H]2[C@@H](NC(=O)CNC(=O)CNC(=O)CCC(=O)NCC(=O)NCC(=O)N[C@H]2CC[C@@]4(O)[C@H]6Cc7ccc(O)c8c7[C@@]4(CCN6C)[C@H]2O8)CC[C@@]3(O)[C@H]1C5` are 18.9, 14 nM, 12.9, 3.9 nM and 36.
Turning to `O=C(CCC(=O)NCC(=O)N[C@@H]1CC[C@@]2(O)[C@H]3Cc4ccc(O)c5c4[C@@]2(CCN3CC2CC2)[C@H]1O5)NCC(=O)N[C@@H]1CC[C@@]2(O)[C@H]3Cc4ccc(O)c5c4[C@@]2(CCN3CC2CC2)[C@H]1O5`, the inhibitory constant (Ki) on Mu-type opioid receptor was found to be 2.3 nM. In addition, the Ratio in experiment [5] was found to be 10.6; in experiment [6] it was 18.6. Further, the Relative affinity in [2] is 0.6. For the same compound, in experiment [7], the Selectivity ratio is 0.4.
On to `CN1CC[C@]23c4c5ccc(O)c4O[C@H]2[C@@H](NC(=O)CNC(=O)CCC(=O)NCC(=O)N[C@H]2CC[C@@]4(O)[C@H]6Cc7ccc(O)c8c7[C@@]4(CCN6C)[C@H]2O8)CC[C@@]3(O)[C@H]1C5`, for which the Ratio in experiment [1] turned out to be 2.1. At Mu-type opioid receptor, this compound registered a Ki of 44 nM. This compound also gave a Relative affinity in experiment [2] of 4.1. The same compound yielded an IC50 in [3] of 22 nM. The Potency ratio in experiment [4] came to 4.

For the origin of these results see ChEMBL document CHEMBL1123225, “Opioid agonist and antagonist bivalent ligands. The relationship between spacer length and selectivity at multiple opioid receptors” (J Med Chem, 1986).
